The EternaBench riboswitch data

Tests used:
MS2 coat protein [1] = test: apparent Kd, MS2 coat protein; higher = weaker binding; RNA-MaP array
Summary of the method: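 The designed RNAs, transcribed from sequenced DNA templates on an Illumina sequencing chip, were incubated with fluorescently labeled MS2 coat protein at room temperature. Protein ranged from 1.5 nM to 3 μM, with 0.8–1.5 h incubation at the lowest and 10–20 min at the highest concentrations, in Tris-HCl pH 7.5 buffer with KCl, MgCl2, BSA, DTT, tRNA and Tween20, with or without input ligand. The median of per-cluster binding-curve fits gives the apparent Kd, and designs measured on fewer than 10 clusters were excluded.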

MS2 coat protein [2] = test: apparent Kd, MS2 coat protein; higher = weaker binding; RNA-MaP array; FMN 200 µM where present; settings: designed as: OFF switch for flavin mononucleotide
Summary of the method: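 Binding was read on Illumina sequencing-chip clusters where stalled E. coli RNA polymerase had transcribed each design. A titration of SNAP-549-labelled MS2 coat protein began at 0.7 or 1.5 nM and doubled to 3 µM, once without ligand and once with constant ligand, in 100 mM Tris-HCl pH 7.5, 80 mM KCl, 4 mM MgCl2, BSA, DTT, yeast tRNA and Tween-20. The apparent Kd is the median of filtered per-cluster binding-curve fits, based on green signal normalised to red-channel RNA signal and control-cluster median Fmax.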

[3] = designed as: OFF switch for flavin mononucleotide, no ligand
[4] = ligand present: flavin mononucleotide, designed as: OFF switch for flavin mononucleotide
[5] = designed as: ON switch for flavin mononucleotide, no ligand
[6] = ligand present: flavin mononucleotide, designed as: ON switch for flavin mononucleotide
[7] = designed as: ON switch for theophylline, no ligand
[8] = ligand present: theophylline, designed as: ON switch for theophylline

Row | Sequence | apparent Kd (MS2 coat protein [1]; [3]) [nM] | apparent Kd (MS2 coat protein [1]; [4]) [nM] | further results
1 | CGGUGUGCAGAGGAUAUCGGCGUUUUCUCACAUCGAGAAGGCUGCACAUGAGGAUCACCCAUGUAUCUUUAGGA | 58.6 | 189 | –
2 | CCUCAAAGACAGAAGGAAGGUCCGCUACUAGCAGUAACAACAUGAGGAUCACCCAUGUCAAUACCUUAGGAUAUGUAAGAACGC | – | – | apparent Kd (MS2 coat protein [1]; [5]): 71.2 nM; apparent Kd (MS2 coat protein [1]; [6]): 16.5 nM
3 | GGCCCACAUGAGGAUCACCCAUGUGUGGAUACCAGCCUCAUUUAGGGCCCUUGGCAGCCAGAUAGUAACAAGUCCGAAACACAGA | – | – | apparent Kd (MS2 coat protein [1]; [7]): 93.3 nM; apparent Kd (MS2 coat protein [1]; [8]): 94.1 nM
4 | AUGUAACGUGAGAAGGUGUUGAAAUAAGUUCCAUAAAUCUUACAUGAGGAUCACCCAUGUUUAUACAAGGAUAUCAUUAAUUAU | – | – | apparent Kd (MS2 coat protein [1]; [5]): 16.8 nM; apparent Kd (MS2 coat protein [1]; [6]): 12.9 nM
5 | AGUCGUUAACGGCGCAACACAUGAGGAUCACCCAUGUGCUAUGAGGAUAUCCGGGUGUACAAGCCGGAGAAGGCAUCGUUCUUU | – | – | apparent Kd (MS2 coat protein [1]; [5]): 10.6 nM; apparent Kd (MS2 coat protein [1]; [6]): 9.55 nM
6 | CACGAACAUGAGGAUCACCCAUGUCAGGAUAUCGUGCUAAUCCCAUAAUCGGCGCGCACGAGAAGGGACCAGGG | 12.7 | 19.6 | –
7 | ACUCGACAUGAGGAUCACCCAUGUCAGGAUAUCUGAGUGUGGCCUCCUACUAAACUAUAGAGAAGGGACAAUGG | 10.3 | 11 | –
8 | UUCUACUAGUGACACUACUAGACAUGAGGAUCACCCAUGUCAGAGGAUAUGGAAAGACAUUAUUACCAGAAGGCUGCCAAGGUA | – | – | apparent Kd (MS2 coat protein [1]; [5]): 15.6 nM; apparent Kd (MS2 coat protein [1]; [6]): 15 nM
9 | ACAAAAUAGCUAGGAUAUCGUACGAAUUGACAUUUUUAGCAAACAUGAGGAUCACCCAUGUCCUACGAGAAGGAGCUUAUGAAG | 14.3 | 7.55 | –
10 | GACAAUAAUUCAACAAUCAAAAUAGUGGGACGAGGACCGGUACGGCCGCCACUCGCUGAAGCACAUGAGGAUCACCCAUGUCUAA | – | – | apparent Kd (MS2 coat protein [1]; designed as: OFF switch for tryptophan, no ligand): 17.2 nM; apparent Kd (MS2 coat protein [1]; ligand present: tryptophan, designed as: OFF switch for tryptophan): 17.8 nM
11 | CAAAUAGACCACGAUACCAGAACACAAGGAGUAAUAUCAAACAUGAGGAUCACCCAUGUCUUCCCUUGGCAGCGUAGCACGGAGU | – | – | apparent Kd (MS2 coat protein [1]; designed as: OFF switch for theophylline, no ligand): 11.7 nM; apparent Kd (MS2 coat protein [1]; ligand present: theophylline, designed as: OFF switch for theophylline): 13.3 nM
12 | CUGAGCCUGUGUGUACAUGAGGAUCACCCAUGUUCGAUAGGGUAGGAUAUCGCAGUUUCUUGAGCCGAGAAGGACCCUAAUGGA | 16.5 | 30.1 | –
13 | CUCACUAAGCUUUAGGAUAUAGACACUGGCACAUGAGGAUCACCCAUGUUCAACAAGGCGGAUAACUAGAAGGAAAGUAACCUUUU | – | – | apparent Kd (MS2 coat protein [1]; [5]): 11.9 nM; apparent Kd (MS2 coat protein [1]; [6]): 9.64 nM
14 | GGGAUUCGUGUUAGGAUAUUGAGGUGUAUUCCCGACAAGAAGGAACAUGAGGAUCACCCAUGUUGGGAACUGUG | 33.9 | 62.6 | –
15 | GCGCGCGGUGGCGGUCAACAUGAGGAUCACCCAUGUGUGAACAGAAGGCGCGUAUGCUACCAUGGCGAGGAUAUGUUGGGUCAG | 5.95 | 5.99 | –
16 | GUUCCCAUAUCAGGAUAUAUUUCACAUGAGGAUCACCCAUGUUACCCGUGAAGUCGACUCUAUGUAUAGAAGGGAUGAUGGGCC | 55.4 | 43.7 | –
17 | CCUUCGUCGAAUGUGUAACAUGAGGAUCACCCAUGUAGUCUGGAGGAUAUCUAACACAGCUGAAAAGAGAAGGCCAGGUCUGCA | 26 | 48.6 | –
18 | UACAAACCGUUAGAUGGGACAUGAGGAUCACCCAUGUAUAACAGAAGGUCAAAUUGAAACAUUCAGAAGGAUAUGUCAUACAAA | 85.3 | 59.5 | –
19 | AGUUGACCAAGAGGAUAUGCCCUGUCUUUAUGUACAUGCAGAACAUGAGGAUCACCCAUGUGACGGCAGAAGGCUUAGCCGGUG | 6.77 | 7.12 | –
20 | AAGAGACAUGAGGAUCACCCAUGUGUUGAUACCAGAAACACAAAGUUCCCUUGGCAGCAAAUCUGAGCGAAACGAUCUAGAGCGC | – | – | apparent Kd (MS2 coat protein [1]; [7]): 48.4 nM; apparent Kd (MS2 coat protein [1]; [8]): 74.5 nM
21 | GGGUAACCAGUUAGGAUAUUGAAUAGUUUGAUGUUCAAGAAGGAACAUGAGGAUCACCCAUGUAUGGGACUAGA | 139 | 174 | –
22 | AUACGUGCAGGAUAUUAUUCGAGCCACAUGAGGAUCACCCAUGUUAAUUCUUCAUGUAUCUAAGAAGGGCAGUGAA | 9.07 | 9.67 | –
23 | AUCAGCUCGUCAGGAUAUACGUCACCGCGUCAGCAGUGUGGUAAGAUCACAUGAGGAUCACCCAUGUAGAAGGGACGAGCUGAU | – | – | apparent Kd (MS2 coat protein [2]; no ligand): 13.6 nM; apparent Kd (MS2 coat protein [2]; ligand present: flavin mononucleotide): 237 nM
